Assay results as given in ChEMBL document CHEMBL2203025, “6,7-Dihydroxy-1-oxoisoindoline-4-sulfonamide-containing HIV-1 integrase inhibitors” (Bioorg Med Chem Lett, 2012).
pEC50, pIC50: −log10 of the molar value.

Legend:
[1] = target: T1, Human immunodeficiency virus type 1 integrase (Human immunodeficiency virus 1, UniProt Q7ZJM1); assay: Inhibition of HIV1 recombinant integrase 3' processing activity using [32P]-labeled oligonucleotide a substrate after 30 mins by electrophoretic analysis
In short: (§1)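 Gel-based IN assay run in vitro with Mg2+ as cofactor. IC50 values were determined separately for the 3'-processing and strand transfer reactions.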

[2] = target: T1, Human immunodeficiency virus type 1 integrase; assay: Inhibition of HIV1 recombinant integrase strand transfer activity using [32P]-labeled oligonucleotide a substrate after 30 mins by electrophoretic analysis; in short: as §1
[3] = Selectivity index, ratio of CC50 for human HOS cells to EC50 for HIV1 expressing wild type integrase; type: toxicity, cell-based; details: read-out: Ratio CC50/EC50
[4] = system: Human immunodeficiency virus 1; assay: Ratio of EC50 for HIV1 expressing integrase Y143R mutant to EC50 for HIV1 expressing wild type integrase; type: functional
[5] = system: Human immunodeficiency virus 1; assay: Antiviral activity against HIV1 expressing wild type integrase infected in HOS cells; type: functional, organism-based; details: Human immunodeficiency virus 1, HOS
In short: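 HOS cells infected with a lentiviral vector carrying wild-type IN; EC50 from the infected cells.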

HOS = assay: Cytotoxicity against human HOS cells assessed as reduction in ATP level; type: cell-based

T1 sequence (Q7ZJM1 whole entry): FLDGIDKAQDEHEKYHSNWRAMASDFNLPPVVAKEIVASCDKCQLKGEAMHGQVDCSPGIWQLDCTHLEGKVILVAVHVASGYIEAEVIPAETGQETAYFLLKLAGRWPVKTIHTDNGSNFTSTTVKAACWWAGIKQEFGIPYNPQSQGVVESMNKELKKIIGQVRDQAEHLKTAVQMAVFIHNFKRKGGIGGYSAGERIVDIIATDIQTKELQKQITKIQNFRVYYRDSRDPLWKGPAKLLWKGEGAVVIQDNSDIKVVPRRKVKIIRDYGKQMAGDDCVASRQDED

SMILES	pIC50 [1]	pIC50 [2]	selectivity ratio [3]	Ratio EC50 [4]	pEC50 [5]	CC50 (HOS) [µM]
NCCN1CCN(S(=O)(=O)c2cc(O)c(O)c3c2CN(Cc2ccc(F)c(Cl)c2)C3=O)CC1	4.67	6.72	–	–	–	–
O=C1c2c(O)c(O)cc(S(=O)(=O)NCc3ccccn3)c2CN1Cc1ccc(F)c(Cl)c1	4.64	6.43	–	–	–	–
CN1CCN(S(=O)(=O)c2cc(O)c(O)c3c2CN(Cc2ccc(F)c(Cl)c2)C3=O)CC1	4.64	6.40	144	1	7.37	6.2
O=C1c2c(O)c(O)cc(S(=O)(=O)N3CCOCC3)c2CN1Cc1ccc(F)c(Cl)c1	5.17	7.33	241	2	7.66	5.3
Cc1cc2c(c(O)c1O)C(=O)N(Cc1ccc(F)c(Cl)c1)C2	< 3.95	4.94	–	–	–	–
O=C1c2c(O)c(O)cc(S(=O)(=O)NCCCBr)c2CN1Cc1ccc(F)c(Cl)c1	4.83	6.96	49	1	7.03	4.6
CN(C)S(=O)(=O)c1ccc(-c2c(O)c(O)c3c(c2S(=O)(=O)N(C)C)CN(Cc2ccc(F)c(Cl)c2)C3=O)cc1	4.45	6.60	21	4	6.88	2.8
O=C1c2c(O)c(O)cc(S(=O)(=O)NCCN3CCNCC3)c2CN1Cc1ccc(F)c(Cl)c1	4.71	6.51	–	–	–	–
CC(C)c1c(O)c(O)c2c(c1S(=O)(=O)N(C)C)CN(Cc1ccc(F)c(Cl)c1)C2=O	< 3.95	6.72	3	–	5.44	12.1
O=C(O)CNS(=O)(=O)c1cc(O)c(O)c2c1CN(Cc1ccc(F)c(Cl)c1)C2=O	4.93	7.10	115	3	6.03	107
CC(C)c1c(O)c(O)c2c(c1S(=O)(=O)N1CCOCC1)CN(Cc1ccc(F)c(Cl)c1)C2=O	< 3.95	6.39	2	4	5.47	5.9
O=C1c2c(O)c(O)cc(S(=O)(=O)NCCN3CCOCC3)c2CN1Cc1ccc(F)c(Cl)c1	4.52	6.49	–	–	–	–
O=C1c2c(cc(O)c(O)c2O)CN1Cc1ccc(F)c(Cl)c1	4.44	5.82	–	–	–	–
CCCCc1c(O)c(O)c2c(c1S(=O)(=O)N(C)C)CN(Cc1ccc(F)c(Cl)c1)C2=O	< 3.95	5.64	2	1	5.42	7
CNS(=O)(=O)c1cc(O)c(O)c2c1CN(Cc1ccc(F)c(Cl)c1)C2=O	4.76	6.92	108	1	7.40	4.3
CCN(CC)S(=O)(=O)c1cc(O)c(O)c2c1CN(Cc1ccc(F)c(Cl)c1)C2=O	5.02	7.27	494	3	7.77	8.4
CN(CC(=O)O)S(=O)(=O)c1cc(O)c(O)c2c1CN(Cc1ccc(F)c(Cl)c1)C2=O	5.16	7.24	680	2	6.85	95.2
CN(C)S(=O)(=O)c1ccc(-c2cc3c(c(O)c2O)C(=O)N(Cc2ccc(F)c(Cl)c2)C3)cc1	< 3.95	6.40	–	–	–	–
CN(C)S(=O)(=O)c1c(O)c(O)c(O)c2c1CN(Cc1ccc(F)c(Cl)c1)C2=O	5.12	6.59	29	2	6.80	4.6
O=C1c2c(ccc(O)c2O)CN1Cc1ccc(F)c(Cl)c1	–	–	12	1	6.35	–
CCCCc1cc2c(c(O)c1O)C(=O)N(Cc1ccc(F)c(Cl)c1)C2	< 3.95	5.17	–	–	–	–
O=C1c2c(cc(-c3ccccc3)c(O)c2O)CN1Cc1ccc(F)c(Cl)c1	< 3.95	6.06	–	–	–	–
Cc1c(O)c(O)c2c(c1S(=O)(=O)N(C)C)CN(Cc1ccc(F)c(Cl)c1)C2=O	4.30	5.55	20	2	6.49	6.3
CC(C)c1cc2c(c(O)c1O)C(=O)N(Cc1ccc(F)c(Cl)c1)C2	< 3.95	5.27	–	–	–	–
CN(C)CCCNS(=O)(=O)c1cc(O)c(O)c2c1CN(Cc1ccc(F)c(Cl)c1)C2=O	4.80	6.62	–	–	–	–
